Results on 25 compounds are retold here after ChEMBL document CHEMBL1128217, “Synthesis, structure-affinity relationships, and biological activities of ligands binding to retinoic acid receptor subtypes” (J Med Chem, 1995).

Structures are written as SMILES.

Assay [1] concerns F9. Briefly: In vitro promotion of plasminogen activator secretion from F9 (murine teratocarcinoma) cells. The class given is functional, cell-based. The settings on record: Mus musculus. The gist of the method: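 F9 murine teratocarcinoma cells grown in DMEM with 15% fetal bovine serum, exposed 3 days to a range of retinoid concentrations. Differentiation quantified by plasminogen activator secretion; AC50 (concentration giving half-maximal secretion) obtained by nonlinear regression.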

The target in assay [2] is T1, Retinoic acid receptor gamma (Homo sapiens, UniProt P13631).
T1 sequence (P13631 whole entry): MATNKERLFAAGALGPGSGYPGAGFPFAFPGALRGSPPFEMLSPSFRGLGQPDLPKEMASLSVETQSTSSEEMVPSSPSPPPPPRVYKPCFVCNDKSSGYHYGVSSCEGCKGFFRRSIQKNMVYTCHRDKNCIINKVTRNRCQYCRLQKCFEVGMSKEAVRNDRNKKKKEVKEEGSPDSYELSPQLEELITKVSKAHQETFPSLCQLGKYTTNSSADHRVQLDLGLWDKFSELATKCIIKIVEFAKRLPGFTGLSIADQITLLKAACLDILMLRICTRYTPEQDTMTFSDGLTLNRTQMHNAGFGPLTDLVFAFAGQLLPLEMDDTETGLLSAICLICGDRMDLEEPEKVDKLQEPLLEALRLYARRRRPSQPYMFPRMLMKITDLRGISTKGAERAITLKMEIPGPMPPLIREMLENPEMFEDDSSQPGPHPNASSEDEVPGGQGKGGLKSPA
Nature of the assay: Binding affinity to retinoic acid receptor (RAR) gamma using [3H]CD 367 as radioligand.

Assay [3] deals with T2, Retinoic acid receptor beta (Homo sapiens, UniProt P10826).
T2 sequence (P10826 whole entry): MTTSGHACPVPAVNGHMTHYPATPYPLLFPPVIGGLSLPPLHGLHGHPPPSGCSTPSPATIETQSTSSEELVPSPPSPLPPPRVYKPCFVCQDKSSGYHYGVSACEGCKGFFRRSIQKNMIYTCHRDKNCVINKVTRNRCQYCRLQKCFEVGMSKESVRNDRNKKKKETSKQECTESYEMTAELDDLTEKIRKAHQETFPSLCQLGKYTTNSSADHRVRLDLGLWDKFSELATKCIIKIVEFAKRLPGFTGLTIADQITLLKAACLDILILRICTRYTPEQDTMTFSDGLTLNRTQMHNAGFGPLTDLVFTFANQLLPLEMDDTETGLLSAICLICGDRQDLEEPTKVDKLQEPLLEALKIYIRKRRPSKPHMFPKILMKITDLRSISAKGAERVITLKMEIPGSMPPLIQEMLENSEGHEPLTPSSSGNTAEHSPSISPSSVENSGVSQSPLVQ
Nature of the assay: Binding affinity to retinoic acid receptor beta using [3H]CD 367 as radioligand.

Assay [4] has as its target T3, Retinoic acid receptor alpha (Homo sapiens, UniProt P10276).
T3 sequence (P10276 whole entry): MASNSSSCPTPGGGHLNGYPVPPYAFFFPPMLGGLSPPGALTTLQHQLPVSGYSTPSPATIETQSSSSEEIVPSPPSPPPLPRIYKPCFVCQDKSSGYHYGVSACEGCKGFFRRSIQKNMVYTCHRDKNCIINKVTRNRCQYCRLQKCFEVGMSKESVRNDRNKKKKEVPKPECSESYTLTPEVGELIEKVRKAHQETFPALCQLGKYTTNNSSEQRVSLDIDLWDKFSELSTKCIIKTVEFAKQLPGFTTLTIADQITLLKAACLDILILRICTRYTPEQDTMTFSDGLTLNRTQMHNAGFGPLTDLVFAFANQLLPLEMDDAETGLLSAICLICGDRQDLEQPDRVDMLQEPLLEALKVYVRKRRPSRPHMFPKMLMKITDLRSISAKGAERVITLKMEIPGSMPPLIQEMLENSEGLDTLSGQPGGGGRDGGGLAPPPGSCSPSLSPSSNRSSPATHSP
Briefly: Binding affinity to retinoic acid receptor alpha using [3H]CD 367 as radioligand.

Assay [5] has as its system F9. Briefly: Compound was evaluated for its inhibitory activity against F9 murine teratocarcinoma cell differentiation;NA=not active. The class given is functional, cell-based, Mus musculus.
For assay [6], the system named is F9. Briefly: Compound was evaluated for its inhibitory activity against F9 murine teratocarcinoma cell differentiation; NA=not active. The class given is functional, cell-based, Mus musculus.
Assay [7] has as its system F9. Nature of the assay: Compound was evaluated for its inhibitory activity against F9 murine teratocarcinoma cell differentiation. The class given is functional, cell-based. The settings on record: Mus musculus.

What is called AC50 is the midpoint of the concentration-response curve, whichever way the signal moves. A lower AC50 goes with activity at low concentration. In general, Ki refers to a measure of affinity in units of concentration, obtained from inhibition or displacement. Compound `COc1ccc(/C(C)=C/c2ccc(C(=O)O)cc2)cc1C1(C)CCCCC1` displayed a half-maximal activity concentration (AC50) in assay [1] of 30 nM. For the same compound, the Ki in assay [2] was determined as 29 nM; in assay [3], 17 nM; in assay [4] it was 420 nM.

`CC1(C)CCC(C)(C)c2cc(-c3ccc4cc(C(=O)O)ccc4c3)ccc21`: half-maximal activity in assay [1] (AC50) was put at 15 nM. Moreover, the Ki is 40 nM in assay [2], 13 nM in assay [3] and 580 nM in assay [4].

`O=C(O)c1ccc2cc(-c3ccc(C(O)CO)c(C45CC6CC(CC(C6)C4)C5)c3)ccc2c1` (centres undefined) returned an AC50 in assay [1] of 73 nM. Further, the inhibition constant (Ki) in assay [2] is 153 nM; in assay [3], 288 nM; in assay [4], over 10000 nM.

The compound `CC1(C)CCOc2ccc(-c3ccc4cc(C(=O)O)ccc4c3)cc21` had an AC50 in assay [1] of 300 nM. Moreover, the Ki in assay [2] is 860 nM; in assay [3] it was 210 nM; in assay [4] it was 8500 nM.

In assay [1], `O=C(O)c1ccc2cc(-c3ccc(C(=O)O)c(C45CC6CC(CC(C6)C4)C5)c3)ccc2c1` yielded an AC50 of 2000 nM. Besides, the Ki in assay [2], in assay [3] and in assay [4] was over 10000 nM each time.

In general, IC50 refers to the concentration that gives 50% inhibition. Lower therefore signals greater potency. Regarding `CC(C)(C)c1cc(-c2ccc3cc(C(=O)O)ccc3c2)ccc1O`, the Ki in assay [2] is 200 nM; in assay [3], 3550 nM; in assay [4], over 10000 nM. For the same compound, the half-maximal activity concentration (AC50) result in assay [5] is reported as “Not Active”. In addition, the concentration for half-maximal inhibition (IC50) entry in assay [5] was “Not Active”.

For the compound `COc1ccc(-c2ccc3cc(C(=O)O)ccc3c2)cc1C(C)(C)C`, the half-maximal activity concentration (AC50) in assay [1] is 200 nM. Further, the Ki in assay [2] came out at 426 nM; in assay [3] it was 36 nM; in assay [4] it was 6500 nM.

In assay [1], `O=C(O)c1ccc2cc(-c3ccc(O)c(C45CC6CC(CC(C6)C4)C5)c3)ccc2c1` [O-DEMETHYLATED ADAPALENE] showed an AC50 of 33 nM. Further, the inhibition constant Ki in assay [3] turned out to be 2480 nM; in assay [4], 6500 nM.

Regarding `C/C(=C\c1ccc(C(=O)O)cc1)c1ccc2c(c1)C(C)(C)CCC2(C)C`, the activity in assay [1] was half-maximal at 0.78 nM (AC50).

The compound `COc1ccc(-c2ccc3cc(C(=O)O)ccc3c2)cc1C1(C)CCCCC1` came in with an AC50 in assay [1] of 150 nM. In addition, the Ki in assay [2] is 160 nM; in assay [3], 26 nM; in assay [4], 1120 nM.

Compound `CC1=C(/C=C/C(C)=C/C=C/C(C)=C/C(=O)O)C(C)(C)CCC1` [TRETINOIN] yielded an AC50 in assay [1] of 200 nM.

`CC1(C)CCC(C)(C)c2cc3cc(-c4ccc(C(=O)O)cc4)ccc3cc21` registered a half-maximal activity concentration (AC50) in assay [1] of 0.46 nM. Besides, the inhibition constant (Ki) in assay [2] turned out to be 2 nM; in assay [3], 3 nM; in assay [4], 5.3 nM.

With `COc1ccc(/C(C)=C/c2ccc(C(=O)O)cc2)cc1C(C)(C)C`, half-maximal activity in assay [1] (AC50) was put at 30 nM. The Ki is 13 nM in assay [2], 12 nM in assay [3] and 130 nM in assay [4].

`COc1ccc(/C(C)=C/c2ccc(C(=O)O)cc2)cc1C12CC3CC(CC(C3)C1)C2`: the AC50 in assay [1] worked out at 100 nM. Moreover, the Ki amounted to 95 nM in assay [2], 105 nM in assay [3] and 460 nM in assay [4].

As to `COc1ccc(-c2ccc3cc(C(=O)O)ccc3c2)cc1C12CC3CC(CC(C3)C1)C2`, the half-maximal activity concentration (AC50) in assay [1] was 37 nM. For the same compound, the Ki in assay [3] amounted to 34 nM; in assay [4], 1100 nM.

Turning to `O=C(O)c1ccc2cc(-c3ccc(CCCO)c(C45CC6CC(CC(C6)C4)C5)c3)ccc2c1`, the AC50 in assay [1] is 7.5 nM. For the same compound, the Ki in assay [2] amounted to 72 nM; in assay [3], 21 nM; in assay [4], 695 nM.

For `O=C(O)c1ccc(/C=C/c2ccc(O)c(C34CC5CC(CC(C5)C3)C4)c2)cc1`, the AC50 in assay [1] stood at 1 nM. For the same compound, the Ki in assay [2] was 20 nM; in assay [3], 70 nM; in assay [4] it was 610 nM.

Consider `O=C(O)c1ccc2cc(-c3ccc(OCC(O)CO)c(C45CC6CC(CC(C6)C4)C5)c3)ccc2c1` (centres undefined), for which the AC50 in assay [1] was 83 nM. The Ki in assay [2] was 151 nM; in assay [3], 89 nM; in assay [4], 5000 nM.

For `C/C(=C\c1ccc(C(=O)O)cc1)c1ccc(O)c(C2(C)CCCCC2)c1`, the AC50 in assay [1] was 300 nM. For the same compound, the Ki in assay [2] was determined as 27 nM; in assay [3], 90 nM; in assay [4], 1060 nM.

`CC1(c2cc(-c3ccc4cc(C(=O)O)ccc4c3)ccc2O)CCCCC1` had an AC50 in assay [1] of 175 nM. The values for the inhibition constant (Ki) in assay [2], in assay [3] and in assay [4] were 121 nM, 660 nM and over 10000 nM, respectively.

In turn, `C/C(=C\c1ccc(C(=O)O)cc1)c1ccc(O)c(C23CC4CC(CC(C4)C2)C3)c1` showed an AC50 in assay [1] of 66 nM. The Ki is 53 nM in assay [2], 1240 nM in assay [3] and 1140 nM in assay [4].

With `O=C(O)c1ccc2cc(-c3ccc(CO)c(C45CC6CC(CC(C6)C4)C5)c3)ccc2c1`, the AC50 in assay [1] was determined as 460 nM. The values for the inhibition constant (Ki) in assay [2], in assay [3] and in assay [4] were 386 nM, 156 nM and over 10000 nM, respectively.

For `O=C(O)c1ccc2cc(-c3ccc(CC(O)CO)c(C45CC6CC(CC(C6)C4)C5)c3)ccc2c1` (centres undefined), in assay [1], the AC50 was 100 nM. Further, the inhibition constant Ki in assay [2] is 34 nM; in assay [3] it was 158 nM; in assay [4] it was over 10000 nM.

In the case of `CCCCCCOc1ccc(-c2ccc3cc(C(=O)O)ccc3c2)cc1C12CC3CC(CC(C3)C1)C2`, the inhibition constant Ki in assay [2], in assay [3] and in assay [4] was over 10000 nM in each case. In assay [6], the AC50 entry is “Not Active”.

As for `C/C(=C\c1ccc(C(=O)O)cc1)c1ccc(O)c(C(C)(C)C)c1`, the Ki was determined as 85 nM in assay [2], 105 nM in assay [3] and 834 nM in assay [4]. In addition, in assay [5], the AC50 result is recorded as “Not Active”. For the same compound, in assay [7], the IC50 was 700 nM.
